This is a sample that favours compounds with a hit; in the whole collection about 3.6% have one here.
PERK inh = human PERK inhibition, primary cell-based screen | Q9NZJ5 | CHO PERK-DD fusion, SEAP luminescence translation reporter | inhibition, % at 5.6 µM | 220,000 tested, 0.17% active;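 active = inhibition above the mean inhibition of all tested compounds plus 3 SD, set separately per screening campaign, cut at about 2.9% in these data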;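 also: PERK kinase domain activated by AP20187 dimerizer at 100 nM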
STAT3 activator = STAT3 signaling activation; activation (% of control), % at 5.6 µM; 190,000 tested, 0.91% active; U3A cells, IL-6 STAT3-luciferase reporter, luminescence; 100% = signal with IL-6 EC80 alone;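 active = activation above the screen-wide mean of compound activation plus 3 SD, cut at about 130% in these data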
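System – human U3A cells carrying STAT3-luciferase construct · Probe or stimulus – Interleukin-6, 33 ng/mL · Schedule – compound 1 h, then IL-6 6 h at 37 °C · Signal – luminescence from STAT3-driven luciferase reporter · Evaluation – percent of IL-6-only median luminescence · Benchmarks – IL-6-only high control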
HSF1 inh = HSF1 inhibition | NIH3T3-HGL HSE-luciferase, MG132-induced, luminescence 8 h; active compounds read low | activity change, negative = inhibition, % at 7.5 µM (by protocol) | 300,000 tested, 0.77% active | AID 2098;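 active = more than half of replicate wells show activity change below -50%, luminescence cut by over half; inconclusive = some wells, but at most half, below -50%; inactive = no replicate well below -50%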;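 also: luciferase reports HSF-1 transcriptional activity via heat shock element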
AHR activator = human AHR activation. AHR-responsive luciferase reporter cells, luminescence. activation, % at 5 µM. 320,000 tested, 2.5% active. AID 2796; in the data active = activation above about 47%
Target sequence (P35869 whole entry, looked up): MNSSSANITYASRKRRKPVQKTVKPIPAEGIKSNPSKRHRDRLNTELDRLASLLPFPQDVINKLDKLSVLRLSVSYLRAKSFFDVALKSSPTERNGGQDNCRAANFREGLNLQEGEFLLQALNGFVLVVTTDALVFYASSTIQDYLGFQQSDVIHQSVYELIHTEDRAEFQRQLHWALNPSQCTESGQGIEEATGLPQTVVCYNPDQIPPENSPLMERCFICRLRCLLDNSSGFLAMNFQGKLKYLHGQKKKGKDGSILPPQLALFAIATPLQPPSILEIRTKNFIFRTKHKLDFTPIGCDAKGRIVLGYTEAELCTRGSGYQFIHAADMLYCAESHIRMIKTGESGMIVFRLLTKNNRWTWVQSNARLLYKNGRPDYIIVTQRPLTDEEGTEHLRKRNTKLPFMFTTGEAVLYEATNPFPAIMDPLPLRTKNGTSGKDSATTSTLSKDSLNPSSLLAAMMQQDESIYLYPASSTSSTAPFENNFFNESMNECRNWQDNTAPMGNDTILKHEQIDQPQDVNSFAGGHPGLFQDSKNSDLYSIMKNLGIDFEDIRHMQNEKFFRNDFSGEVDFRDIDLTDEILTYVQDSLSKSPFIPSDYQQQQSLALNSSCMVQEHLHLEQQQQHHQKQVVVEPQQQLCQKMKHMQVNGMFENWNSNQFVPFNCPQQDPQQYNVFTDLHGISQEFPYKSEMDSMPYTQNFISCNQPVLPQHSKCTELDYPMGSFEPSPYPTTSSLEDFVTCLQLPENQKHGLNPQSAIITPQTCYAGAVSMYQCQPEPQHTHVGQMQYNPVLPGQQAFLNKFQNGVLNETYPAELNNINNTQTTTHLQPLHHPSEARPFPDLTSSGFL
PolyA inh = yeast polyadenylation inhibition; AID 1875; S. cerevisiae SKY197-pL101 polyadenylation reporter, beta-gal luminescence; efflux-impaired pdr1/pdr3 knockout yeast; score 100 = 6 SD above DMSO; 300,000 tested, 0.02% active; activity score, % at 12 µM;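 active = lowest replicate activity score at least 50, where 100 means six control SD above control mean; inconclusive = lowest score under 50 but half or more replicates reach 50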;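 also: yeast exposed to compound for 9 h at 30 °C; higher score means more reporter readthrough which indicates perturbed polyadenylation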
Hsp70 act = transcriptional activators of Hsp70. activation, % at 10 µM. 200,000 tested, 0.04% active. HeLa Hsp70 promoter luciferase reporter, luminescence; scaled: vehicle 0, proteasome-inhibitor control 100%;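 active = activation above the mean across all tested compounds plus 3 SD, cutoff set per campaign, cut at about 5.5% in these data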
Large screens that a line does not name were inactive.

CC(C)c1ccc2c(c1)[C@H]1OCC[C@H]1[C@@H](c1cccs1)N2	AHR activator 70
COc1ccc(S(=O)(=O)N2CCCC(C(=O)NC3CC3)C2)cc1Cl (configuration not stated)	none (no result: PERK inh, STAT3 activator, Hsp70 act)
CSc1nc(Cc2ccccc2)cc(=O)[nH]1	HSF1 inh -65
COc1ccc(/C=N/Nc2nc(-c3cccnc3)nc3ccccc23)cc1OC	AHR activator 68 (no result: STAT3 activator, Hsp70 act)
COC(C)(C)[C@H](O)COc1c2ccoc2cc2oc(=O)ccc12	AHR activator 57
Oc1ccc(/C=N/Nc2nc(-c3cccnc3)nc3ccccc23)c(O)c1	none (no result: STAT3 activator, Hsp70 act)
Cc1cccc(C)c1OCC(=O)N(Cc1ccc(N(C)C)cc1)C1CCS(=O)(=O)C1 (configuration not stated)	none (no result: STAT3 activator, Hsp70 act)
Cc1cc(C)n2ncc(C(=O)Nc3ccc4c(c3)OCO4)c2n1	AHR activator 73
Cc1nc(NC(=O)/C=C/c2ccco2)sc1C	none
COc1ccc(CCNc2cc(C)nc3c(-c4ccc(Cl)cc4)cnn23)cc1OC	AHR activator 69
Cc1cc(C)cc(C(=O)Nc2cccc(NC(=O)c3ccco3)c2)c1	none (no result: PERK inh, STAT3 activator, AHR activator, Hsp70 act)
O=C(Nc1ccc(F)cc1)c1cccc(C(=O)Nc2ccc(F)cc2)c1	AHR activator 51 (no result: PERK inh, STAT3 activator, Hsp70 act)
O=[N+]([O-])c1ccc2[nH]c(O)c(N=NC(=S)Nc3cccnc3)c2c1	AHR activator 62 (no result: STAT3 activator, Hsp70 act)
Cc1ccc(NC(=O)N2CCc3ccccc3C2)cc1C	none (no result: PERK inh, STAT3 activator, AHR activator, Hsp70 act)
CC(C)[C@H](NC(=O)c1ccco1)C(=O)N(C)Cc1c(F)cccc1Cl	none (no result: PERK inh, STAT3 activator, Hsp70 act)
S=C(NCc1ccco1)Nc1cc(-c2ccccc2)[nH]n1	AHR activator 74
CCc1cc(=O)oc2cc(C)cc(OCC(=O)NCc3ccncc3)c12	AHR activator 75 (no result: PERK inh, STAT3 activator, Hsp70 act)
COC(=O)Cc1c(C)c2ccc(OCC(=O)N3CCCC(C)C3)c(C)c2oc1=O (configuration not stated)	none (no result: PERK inh, STAT3 activator, Hsp70 act)
COc1ccc(CNC(=O)c2ccc(CS(=O)(=O)c3ccc(C)cc3)o2)cc1	none (no result: PERK inh, STAT3 activator, Hsp70 act)
CCOC(=O)C1CCN(C(=O)c2ccccc2NC(=O)C2=C(C)OCCS2)CC1	none (no result: PERK inh, STAT3 activator, Hsp70 act)
Cc1cc(C)n(CCC(=O)N/N=C/c2c(O)ccc3ccccc23)n1	AHR activator 62 (no result: STAT3 activator, Hsp70 act)
COc1ccc(/C=N\NC(=O)c2ccccc2Br)cc1COc1ccc(F)cc1	none (no result: PERK inh, STAT3 activator, Hsp70 act)
CCn1c(NCc2ccc(N(C)C)cc2)nc2ccccc21	none
Cc1nn(-c2ccccc2)c2c1C(c1c(C)[nH]c(C#N)c1C)C(C#N)=C(N)O2 (configuration not stated)	STAT3 activator 134
Cc1[nH]n(C(N)=S)c(=O)c1N=Nc1cc(-c2ccc(Br)cc2)[nH]n1	AHR activator 55
O=[N+]([O-])c1ccc(N/N=C/c2ccc[nH]2)cc1	AHR activator 61 (no result: HSF1 inh, PolyA inh)
COc1ccccc1Nc1nc(-c2cccc([N+](=O)[O-])c2)cs1	AHR activator 78.6 (no result: STAT3 activator, Hsp70 act)
CCOc1ccc(NCc2cccn2-c2nnc(N3CCC(C(=O)NCCCN4CCCCC4)CC3)s2)cc1	HSF1 inh -57.4 (no result: PERK inh, STAT3 activator, Hsp70 act)
NC(=S)N=Nc1c(O)[nH]c2ccccc12	none
O=C(O)C1(S(=O)(=O)CCC(F)=C(F)F)CC1	none
Cc1ccc(-n2c(=O)c3c4c(sc3n3c(=S)[nH]nc23)CCC4)cc1	none (no result: STAT3 activator, Hsp70 act)
COc1ccc(OC)c(NC(=O)C(C)N2c3cccc4cccc(c34)S2(=O)=O)c1 (configuration not stated)	none (no result: PERK inh, STAT3 activator, Hsp70 act)
CCCCNC(=S)NNC(=O)c1cc(-c2cccnc2)nc2ccccc12	AHR activator 54 (no result: PERK inh, STAT3 activator, Hsp70 act)
COc1ccc(-c2nnc(SCC(=O)c3ccc(O)cc3O)o2)cc1	none (no result: PERK inh, STAT3 activator, Hsp70 act)
COc1ccc(CCN2C(=O)CS/C2=N\NC(=O)c2cccs2)cc1OC	AHR activator 69.1
O=C(Cc1ccc(Cl)c(Cl)c1)N1CCOCC1	none (no result: PERK inh, STAT3 activator, Hsp70 act)
COc1cccc(-c2nnc(SCc3nc4ccccc4s3)n2C)c1	none
Cn1ncc2c(N3CCC(Cc4ccccc4)CC3)ncnc21	AHR activator 73
O=C(O)COc1ccccc1/C=N/NC(=O)c1cc(-c2ccccc2)nc2ccccc12	none (no result: STAT3 activator, Hsp70 act)
O=C(O)CC(Cc1ccc(Br)cc1)C(=O)O (configuration not stated)	HSF1 inh -76.5
c1cncc(-c2nc(NCc3ccc4c(c3)OCO4)c3ccccc3n2)c1	AHR activator 64 (no result: STAT3 activator, Hsp70 act)
O=C1c2ccccc2C2(c3ccccc3)N1CCN2C(=O)C(Cl)(Cl)Cl (configuration not stated)	none (no result: PERK inh, STAT3 activator, Hsp70 act)
O=C(N/N=C/c1ccccn1)c1cc(-c2ccc(Br)cc2)nc2ccccc12	none (no result: STAT3 activator, Hsp70 act)
Cc1ccc(N2CC(C(=O)Nc3nc4ccc(S(C)(=O)=O)cc4s3)CC2=O)cc1C (configuration not stated)	PolyA inh inconclusive (no result: PERK inh, STAT3 activator, Hsp70 act)
COCCC(=O)N1CCC(Oc2ccc(C(=O)N3CCCC(CCCO)C3)cc2)CC1 (configuration not stated)	none (no result: PERK inh, STAT3 activator, Hsp70 act)
O=C(Nc1ccc2c(c1)OCO2)c1cnn2cccnc12	AHR activator 108
CC(=O)Nc1ccc(SCC(=O)c2cc(C)n(-c3ccccc3F)c2C)cc1	HSF1 inh -68
O=C(CCC(=O)c1ccc(Br)cc1)Nc1cccnc1	HSF1 inh -85
Cc1ccsc1C(=O)OCc1nc2ccccc2c(=O)[nH]1	AHR activator 56.3 (no result: PolyA inh)
C=CCN1C(=O)c2ccccc2NC1c1ccc(Br)s1 (configuration not stated)	none (no result: PERK inh, STAT3 activator, Hsp70 act)
Cc1[nH]n(C(N)=S)c(=O)c1N=Nc1ccc2ccccc2c1	none (no result: AHR activator)
CCN(CC)C(=O)c1[nH]cnc1C(=O)Nc1cccc(Cl)c1	AHR activator 67 (no result: PERK inh, STAT3 activator, HSF1 inh, PolyA inh, Hsp70 act)
Cc1cc(C)nc(NS(=O)(=O)c2ccc(NC(=O)c3cc(=O)c4ccccc4o3)cc2)n1	none (no result: PERK inh, STAT3 activator, Hsp70 act)
O=C(Nc1ccccc1)C1Cc2ccccc2CN1C(=O)c1ccco1 (configuration not stated)	STAT3 activator 141
COc1cc(NC(=O)Nc2ccc3c(c2)OCO3)cc(OC)c1OC	AHR activator 76
COc1ccc(-c2cn3cc(Cl)ccc3n2)cc1OC	AHR activator 56
Cc1ccsc1C(=O)OCc1nc2ccsc2c(=O)[nH]1	none (no result: PERK inh, STAT3 activator, Hsp70 act)
O=C(NCc1ccc(Cl)cc1)N1CCN(S(=O)(=O)c2ccccc2)CC1	none (no result: PERK inh, STAT3 activator, Hsp70 act)
CC1=Nc2cc(C(=O)NCc3ccco3)ccc2Sc2ccc(C)cc21	STAT3 activator 134
O=C(NCc1ccccc1)C1CCN(S(=O)(=O)c2ccc(Cl)cc2)CC1	none
CCC(CC)C(=O)Nc1cc(C)c2c(=O)oc3ccccc3c2n1	AHR activator 50 (no result: PERK inh, STAT3 activator, Hsp70 act)
O=C(COc1ccccc1Br)N1CCN(C(=O)c2ccco2)CC1	none (no result: PERK inh, STAT3 activator, Hsp70 act)
Cc1nc(N)nc(Nc2ccc(C#N)cc2)c1Br	none (no result: STAT3 activator, Hsp70 act)
COc1ccc(-c2cc(C(=O)Nc3ccc(C(N)=O)cc3)c3ccccc3n2)cc1OC	AHR activator 52
O=C1CN2NC(=S)N(c3ccccc3)C2=CN1c1ccc(Cl)cc1	none
COc1ccc(CNC(=O)CSc2nc(SC)ns2)cc1	PolyA inh inconclusive (no result: PERK inh, STAT3 activator, Hsp70 act)
O=C(CSc1nc2ccccc2s1)Nc1ccc(Cl)c(S(=O)(=O)N2CCOCC2)c1	none
COC(=O)c1ccccc1NC(=O)c1ccccc1OC	none
COc1ccc(C(=O)NC(=S)NCc2cccnc2)cc1[N+](=O)[O-]	AHR activator 76

Bioassay records from PubChem BioAssay.
